The list is not random: actives were taken first. Their share in the collection is about 1.6%.
TbMetRS inhib = blocks T. brucei methionyl-tRNA synthetase activity. purified T. brucei MetRS, ATP depletion, Kinase-Glo luminescence. 360,000 tested, 0.4% active. AID 624268. inhibition, % at 11.9 µM;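 active = inhibition above a per-plate cutoff of the control wells' mean inhibition plus 3 SD, cut at about 5.5% in these data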;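 also: 0% = DMSO wells median and 100% = median of wells with control inhibitor compound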
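technique = Kinase-Glo luminescence, ATP depletion format | system = purified MetRS (methionyl-tRNA synthetase) enzyme from Trypanosoma brucei | timing = 15 min preincubation, 2 h reaction, all 25 °C | evaluation = percent inhibition versus plate control medians | dosing = single dose, 11.9 µM final nominal, 0.9% final DMSO | also added = substrates ATP, L-methionine and bulk Escherichia coli tRNA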
SKN-1 inh = inhibitors of C. elegans SKN-1 | C. elegans VP596 Pgst-4::GFP/RFP ratio, acrylamide-induced, 24 h | inhibition, % at 21.8 µM | 360,000 tested, 0.49% active | AID 624304;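 active = interference check ratio from 0.5 to 1.5 plus GFP to RFP signal ratio inhibition reaching or exceeding a fixed threshold, cut at about 30% in these data, passing the limit was not always enough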
Rin1-Abl PPI inh = inhibitors of human Rin1-Abl protein interaction | inhibition, % at 7.35 µM | TR-FRET Rin1/Abl binding, biochemical | 360,000 tested, 0.4% active | P00519+Q13671; in the data active = inhibition above about 5%, passing the limit was not always enough
Arr AP2 block = inhibitors of human beta-arrestin and AP2 interaction; FITC-arrestin peptide / GST-AP2 beads, flow cytometry; AP2 beta2 appendage carries R879A mutation; inhibition, % at 10 µM; 340,000 tested, 0.31% active; AID 504490;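 active = inhibition above a set limit, near 3 SD of compounds lacking own fluorescence, cut at about 54% in these data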;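 also: plate controls were DMSO wells for no effect and 5 µM unlabelled arrestin peptide for full effect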
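System: GST-AP2 R879A glutathione beads. Medium: PBS with 0.05% Tween 20 and 0.1% BSA. Also added: FITC-arrestin peptide, 50 nM. Incubation: 12 min plus 1 h, RT. Measured by: high-throughput flow cytometry of beads, ex 488, em 535 nm. Evaluation: percent drop in bead-associated FITC signal.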
MT1-MMP act inh = MT1-MMP (human) activation inhibition. P50281. HT1080 RFP-PRO-GFP cells, GFP/RFP ratio fluorescence, overnight; percent of plate control window, DMSO zero. GFP/RFP ratio change, % at 20 µM. 360,000 tested, 0.061% active. AID 651647;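 active = GFP/RFP ratio change of at least 30% with cell ATP level not reduced by more than half and red fluorescence within 50% of control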
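Material – HT1080 RFP-PRO-GFP cells · Control set – DMSO wells and RFP-L50D-GFP cells · Incubation – overnight cell settling, then overnight compound exposure, 37 °C, 5% CO2 · Compound dosing – single-point 20 µM compound, 1% DMSO · Read-out – GFP/RFP fluorescence ratio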
Active calls of the source: *; nt = no result shown.

SMILES	TbMetRS inhib	SKN-1 inh	Rin1-Abl PPI inh	Arr AP2 block	MT1-MMP act inh
Cc1ccc(CNC(=O)C2CCC(=O)N2Cc2ccc(F)cc2)cc1 (stereo not given)	-0.6	-22.6	-0.2	6.5	1.5
Brc1ccc(-c2nnc3sc(CNC4CCCC4)cn23)cc1	0.0	-0.9	-68.6	13.2	2.9
COC(=O)[C@@]1(Sc2ccc(C)cc2)CC(=O)N[C@@H]1c1ccc(C(F)(F)F)cc1	-1.4	1.6	nt	nt	7.6
Cc1ccc(-c2nc3cccnc3o2)cc1NC(=O)COc1ccc(C(C)(C)C)cc1	-0.7	43.0*	-0.1	5.1	4.0
COc1cc([N+](=O)[O-])cc2sc(NC(C)=O)nc12	-0.9	1.1	-3.8	13.1	-9.1
CCN(C(=O)COC(=O)C1CCN(S(=O)(=O)c2ccc(C)c(C)c2)CC1)C1CCCCC1	-0.2	-1.2	0.1	3.2	1.2
CCOc1ccc(OCCSc2nc3ccccc3o2)cc1	-0.4	19.1	1.6	-4.8	0.6
CCCCCn1cnc2sc(-c3ccccc3)cc2c1=O	-0.3	40.1*	-1.9	-0.4	-3.7
CCOc1cc(CNCCSc2nnnn2C)cc(Br)c1OCc1ccc(F)cc1	-0.2	68.4*	0.8	0.6	-1.8
COC(=O)CCCC[C@@H]1O[C@H](CCc2ccccc2)CC2=C1C(=O)OC(C)(C)O2	-0.2	-12.0	nt	nt	1.8
COC(=O)c1ccccc1NC(=S)NC(NC(=O)c1ccco1)C(Cl)(Cl)Cl (stereo not given)	-1.2	0.6	1.1	-0.9	1.3
Clc1cccc(CN2CCc3c([nH]c4ccccc34)C2)c1	4.6	6.5	-2.9	-10.3	-4.4
CCc1ccc(C(=O)Nn2cnc3ccccc3c2=O)cc1	-0.6	8.0	3.7	1.7	1.5
c1ccc(-c2noc(CSc3nc4ccccc4o3)n2)cc1	-0.9	43.8*	-3.7	1.2	-2.0
O=C(NCc1nc2ccccc2[nH]1)C1=C[C@@H](c2ccccc2)C[C@@H](OCCCCO)O1	69.6*	-1.5	-1.2	21.9	-0.6
O=C(NC1CCCCC1)N(CCN1CCCC1)Cc1cc2cc3c(cc2[nH]c1=O)OCCO3	-0.5	23.7	0.1	-4.3	-3.3
COCCNc1nc(Nc2ccc(C)cc2C)c2sccc2n1	-0.3	4.2	-2.4	nt	4.5
COc1cccc(NC(=O)CN2CCc3ccccc3C2)c1	-1.5	35.5*	-0.6	-2.7	-1.0
C[C@H]1C=C(C(=O)NCc2nc3ccccc3[nH]2)O[C@@H](OCc2ccc(CO)cc2)C1	23.9*	5.9	5.6	22.3	-2.0
Cc1ccccc1CNC(=O)c1ccc2sc([C@H]3C[C@H](O)[C@@H](CO)O3)nc2c1	0.1	39.2*	-0.7	nt	2.0
CCCCCCCCOc1ccc(C2OC34CCCCC3C(C#N)(C#N)C2(C#N)C(=N)O4)cc1 (stereo not given)	-1.2	47.0*	-2.1	2.1	-33.8
FC(F)(F)c1ccc(-c2csc(-c3ccno3)n2)cc1	-0.7	44.0*	4.0	10.5	-1.3
COC(=O)c1cc(-c2ccc(OC)cc2)n[nH]1	-0.5	10.8	1.6	9.1	0.4
O=C(NCC(=O)N1CCOCC1)c1ccc(Cl)c(Cl)c1	0.1	37.2*	0.0	-1.5	1.4
O=C(CNc1cc(S(=O)(=O)N2CCOCC2)ccc1NCC1CCCO1)Nc1ccc(F)c(F)c1 (stereo not given)	8.5*	21.3	1.8	0.6	-2.9
SMILES	TbMetRS inhib	SKN-1 inh	Rin1-Abl PPI inh	Arr AP2 block	MT1-MMP act inh
CCOC(=O)[C@]12CCCC=C1N(Cc1cccc3ccccc13)C(=O)[C@H](CC(=O)N1CCC(c3ccccc3)CC1)C2	-0.2	7.7	nt	nt	-6.5
CNC(=O)C1CCC(=O)N1Cc1ccc(C)cc1 (stereo not given)	0.8	-1.3	0.2	1.4	4.4
CC(C)C#Cc1ccc2c(c1)O[C@@H](CN(C)S(=O)(=O)c1cn(C)cn1)[C@@H](C)CN([C@H](C)CO)S2(=O)=O	-0.6	3.7	-2.6	nt	-0.9
CC(C)C(=O)NCCc1nc(-c2ccccc2Cl)no1	-0.1	35.9*	-1.9	-0.6	7.5
Cc1ccc(-n2sc3ccccc3c2=O)cc1S(=O)(=O)N1CCCCC1	-0.2	10.4	1.5	90.3*	8.2
CCCS(=O)(=O)N1CCC(C(=O)NCc2cccnc2)CC1	-0.1	51.7*	2.1	-13.1	5.7
CC(C)C(c1nnnn1Cc1ccco1)N1CCN(C2CCCC2)CC1 (stereo not given)	-0.4	51.2*	0.6	-5.1	2.2
Cc1ccc2cc3cc(C(=O)N4CC(C)CC(C)C4)oc3nc2c1 (stereo not given)	0.4	38.8*	-3.0	3.9	3.5
O=C(Nc1cccc(Cl)c1)c1cc(-c2ccco2)on1	0.6	39.1*	-3.1	-0.4	1.2
CCOc1ccc(-n2c(SCC(=O)Nc3cc(C)on3)nnc2-c2c[nH]c3ccccc23)cc1	0.8	-1.7	-1.3	4.2	-3.5
CC1=C(C(=O)OC(C)C)C(c2coc3ccccc3c2=O)C2=C(CCCC2=O)N1 (stereo not given)	-1.0	9.8	-2.0	5.4	-2.8
COc1ccccc1N1CCN(CCC(=O)Nc2ccc3c(c2)OCO3)CC1	0.4	48.5*	1.4	-1.7	1.6
Cn1ncc(C#N)c1/N=C/N1CCCC1	-0.6	42.4*	2.7	0.5	1.2
COC(=O)[C@@]12C[C@@H](CC(=O)NCc3ccc(OC)c(OC)c3)C(=O)N(Cc3ccco3)C1=CCC(C)(C)C2	-0.1	22.5	nt	nt	5.6
O=C(Nc1ccc(Br)cc1Cl)c1cnccn1	0.1	61.4*	-4.9	14.8	-4.7
Cc1cc(-c2nnn(CCCOC(C)(C)C)c2C)ccc1-c1cn(CCCOC(C)(C)C)nn1	-0.5	36.9*	-5.6	nt	-4.6
NC(=O)CC(NC(=O)Cc1cccc2ccccc12)c1ccc(N2CCC(N3CCCCC3)CC2)c([N+](=O)[O-])c1 (stereo not given)	-0.2	46.0*	-3.8	9.5	4.6
COc1ccccc1NS(=O)(=O)c1ccc(C(=O)NCC2(N(C)C)CCCCC2)cc1	-0.4	4.9	-0.6	-5.2	-3.3
C=CCN1C=CC(=CC=C(C#N)C#N)C=C1	-0.3	7.8	-26.2	24.5	-132.2
Cn1c(=O)oc2cc(S(=O)(=O)N3CCOCC3)ccc21	0.1	-21.2	4.2	-18.9	2.5
CC1OC(c2ccccc2)OC2COC(c3ccccc3)OC12 (stereo not given)	-0.5	36.1*	-0.4	-11.7	-1.0
CC(C)CNc1ncnc2c1ncn2[C@H]1CN(Cc2cccs2)C[C@@H](CO)O1	0.1	19.5	1.4	nt	2.7
COc1ccc(C(Nc2ccccn2)c2oc(CO)cc(=O)c2O)cc1 (stereo not given)	0.7	-1.2	7.4*	-9.8	6.1
COCCNC(=O)C[C@H]1C[C@H]2c3cc(NS(=O)(=O)c4ccc(F)cc4)ccc3O[C@H]2[C@H](CO)O1	-0.4	-1.3	0.0	nt	2.2
Clc1ccc(-n2nnc(-c3nccs3)n2)cc1Cl	0.2	60.6*	1.4	-0.7	1.5

Screening data deposited in PubChem by several laboratories.
